Source: PubChem
MEKK2 WT-MEK5: modulators of MEK5 binding to wildtype MEKK2, primary screen, biochemical, multiplex bead flow cytometry, Alexa488-MEK5; Mitogen-activated protein kinase kinase kinase 2 (Homo sapiens), Q9Y2U5; Alexa488-MEK5 binding to MEKK2 WT; actives lie on both sides; binding response (% of control), % at 10 µM; hit rate 1.1% among 290,000; AID 1531, 2009; in the data active = binding response below about 67% or above about 130%
MEKK3 PB1 HTS: modulators of MEKK3-MEK5 PB1 binding, primary screen, biochemical, wildtype MEKK3, multiplex bead flow cytometry, Alexa488-MEK5; AID 1529, 2009; bead-based flow cytometry, Alexa488-MEK5 binding to MEKK3; actives lie on both sides; 0 = blocked by unlabeled MEK5, 100 = vehicle; Mitogen-activated protein kinase kinase kinase 3 (Homo sapiens), Q99759; hit rate 1.4% among 290,000; binding response (% of control), % at 10 µM;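 active = binding response more than 3 SD above or below the average of its plate-row segment, actives on both sides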;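 also: Alexa488 bead fluorescence after subtracting the streptavidin-only scavenger bead signal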
Target sequence (Q99759 whole entry, looked up): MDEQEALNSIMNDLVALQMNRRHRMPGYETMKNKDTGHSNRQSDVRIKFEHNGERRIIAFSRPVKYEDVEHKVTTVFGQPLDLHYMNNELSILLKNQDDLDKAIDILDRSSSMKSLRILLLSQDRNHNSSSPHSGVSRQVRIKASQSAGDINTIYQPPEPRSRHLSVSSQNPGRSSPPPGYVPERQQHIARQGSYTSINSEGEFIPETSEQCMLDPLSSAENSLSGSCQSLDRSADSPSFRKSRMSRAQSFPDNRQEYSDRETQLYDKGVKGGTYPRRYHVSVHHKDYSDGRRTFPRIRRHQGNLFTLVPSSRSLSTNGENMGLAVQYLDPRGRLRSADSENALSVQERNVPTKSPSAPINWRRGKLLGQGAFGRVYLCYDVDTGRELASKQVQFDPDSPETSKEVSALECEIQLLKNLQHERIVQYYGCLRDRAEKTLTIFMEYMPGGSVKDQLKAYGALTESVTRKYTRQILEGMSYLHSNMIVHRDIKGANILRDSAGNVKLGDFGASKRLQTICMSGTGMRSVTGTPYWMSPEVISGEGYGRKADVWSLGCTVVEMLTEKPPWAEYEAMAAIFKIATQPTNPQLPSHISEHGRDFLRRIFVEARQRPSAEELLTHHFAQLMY
WT yeast gro inh: growth inhibition of WT strain, primary screen, mitochondrial fusion inhibitor project, WT and mutant strains, chemical genetic; mitochondrial fusion phenotypic screen; inhibition, % at 10 µM; hit rate 2.1% among 190,000; AID 1362, 2008; in the data active = inhibition above about 58%; tested in S. cerevisiae
ABCG2 inh: ABCG2 efflux pump inhibitors, primary screen, multiplex with ABCB1, IgMXP3 cells, flow cytometry; JC-1 efflux; inhibition, % at 6.6 µM; hit rate 0.1% among 190,000;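 active = inhibition above 80%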
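Test system: IgMXP3 (ABCG2) plus far-red-tagged CCRF-Adr (ABCB1) cells. Reagent: JC-1 dye as substrate. Timing: 10 min exposure at 25 °C with rotation, no wash. Measured by: flow cytometric JC-1 green MFI at 530 nm. Read-out: percent efflux inhibition, scaled nicardipine 100% to DMSO 0%. Control set: nicardipine and DMSO wells.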
MEKK2mut PB1 HTS: MEK5 binding signal on mutant MEKK2 PB1, primary screen, biochemical, multiplex bead flow cytometry, Alexa488-MEK5. hit rate 0.35% among 290,000. AID 1530, 2009. Alexa488-MEK5 binding to MEKK2 mutant. percent response, % at 10 µM; in the data active = percent response above about 24%, passing the limit was not always enough
ABCB1 inh: ABCB1 efflux pump inhibitors, primary screen, cell-based, multiplex, flow cytometry, ABCG2 counter-screen; ATP-dependent translocase ABCB1 (Homo sapiens), P08183; CCRF-Adr cells, JC-1 efflux; inhibition, % at 6.6 µM; hit rate 0.067% among 190,000; AID 1326, 2008; in the data active = inhibition above about 40%;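 also: higher value means more JC-1 retained so stronger ABCB1 efflux block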
MEKK2wt confirm: modulators of MEK5 binding to wildtype MEKK2, confirmation, biochemical, single concentration, multiplex bead flow cytometry; AID 1892, 2009; shares compounds with MEKK3 PB1 HTS; hit rate 2.4% among 5,900; binding response (% of control), % at 10 µM; Alexa488-MEK5 binding to MEKK2 WT; actives lie on both sides; in the data active = binding response below about 16% or above about 210%; inactive = in between
MEKK2mut-MEK5: mutant MEKK2 PB1-MEK5 binding signal retest – biochemical, single concentration, multiplex bead flow cytometry, confirmation | shares compounds with MEKK3 PB1 HTS | Alexa488-MEK5 binding to MEKK2 mutant | percent response, % at 10 µM | hit rate 2% among 5,900 | AID 1893, 2009; in the data active = percent response mostly above about 71%, no sharp cut-off; inactive = mostly below about 38%;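 also: higher means compound restores mutant binding toward wildtype level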
MEKK3 confirm: MEKK3 wild-type PB1 binding to MEK5, inhibitors, confirmation, biochemical, bead multiplex flow cytometry, single concentration, wildtype | binding response (% of control), % at 10 µM | shares compounds with MEKK3 PB1 HTS | hit rate 1.8% among 5,900 | AID 1894, 2009 | Alexa488-MEK5 binding to MEKK3; hits give low values;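 active = binding response below 72% of control, or above a set upper limit, though filed actives all read lower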;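 also: lower values mean stronger disruption of MEK5 binding to MEKK3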
Of the large screens only hits and unclear results are named; the others gave an inactive call (follow-up assays come after a bar, where shown); [ ] = dose if it differs, or a comment. A selection: hits, their analogues and other compounds. The true share with any hit is near 3.5%.

O=C1c2ccccc2S(=O)(=O)c2cc(N3CCOCC3)ccc21	MEKK3 PB1 HTS 82[inhibitor] (no result: WT yeast gro inh, ABCG2 inh, ABCB1 inh) | MEKK2wt confirm inactive | MEKK2mut-MEK5 inactive | MEKK3 confirm inactive
Cc1ccc(-n2nc3c(=O)n(CC(=O)NC4CCCCC4)nc(C)c3c2C)cc1	none (no result: WT yeast gro inh, ABCG2 inh, ABCB1 inh)
Cc1c(C#N)c(N=CN(C)C)c(C(=O)c2ccc(Br)cc2)n1-c1ccccc1	MEKK2 WT-MEK5 69.0[inhibitor] | MEKK2wt confirm inactive | MEKK2mut-MEK5 inactive | MEKK3 confirm inactive
CC(C(=O)NCc1cccnc1)N1C(=O)c2ccccc2C1=O (configuration not stated)	MEKK3 PB1 HTS 126 | MEKK2wt confirm inactive | MEKK2mut-MEK5 inactive | MEKK3 confirm inactive
O=C(CC(c1ccco1)S(=O)(=O)c1ccccc1)c1ccccc1 (configuration not stated)	MEKK3 PB1 HTS 136 | MEKK2wt confirm inactive | MEKK2mut-MEK5 inactive | MEKK3 confirm inactive
N#Cc1ccncc1S(=O)c1ccc(Cl)cc1 (configuration not stated)	none (no result: WT yeast gro inh, ABCG2 inh, ABCB1 inh)
O=C(CSc1nnc(NC(=O)C2CC(=O)N(c3ccc(F)cc3)C2)s1)NCc1ccco1 (configuration not stated)	none (no result: WT yeast gro inh, ABCG2 inh, ABCB1 inh)
COc1ccc(-c2cn3cc([N+](=O)[O-])ccc3n2)cc1OC	MEKK3 PB1 HTS 75[inhibitor] | MEKK2wt confirm inactive | MEKK2mut-MEK5 inactive | MEKK3 confirm inactive
CCCCCCn1c(N2CCC(C(N)=O)CC2)nc2c1c(=O)n(C)c(=O)n2C	MEKK2 WT-MEK5 2.0[inhibitor], MEKK3 PB1 HTS 2.0[inhibitor] | MEKK2wt confirm inactive | MEKK2mut-MEK5 inactive | MEKK3 confirm inactive
Cc1ccc(-n2[nH]c3c4c(ccc3c2=O)C(=O)c2ccccc2C4=O)cc1	none
CC1CCCC(C)N1C(=O)COC(=O)c1ccc(O)cc1 (configuration not stated)	none
CCC(=O)Nc1nnc(SCc2ccc(F)cc2)s1	MEKK2 WT-MEK5 3.0[inhibitor], MEKK3 PB1 HTS 2.0[inhibitor] | MEKK2wt confirm inactive | MEKK2mut-MEK5 inactive | MEKK3 confirm inactive
O=C(/C=C/c1ccco1)NC(=S)Nc1ccc(N2CCCC2)cc1	MEKK3 PB1 HTS 142 | MEKK2wt confirm inactive | MEKK2mut-MEK5 inactive | MEKK3 confirm inactive
O=C(Cn1c(O)c(/C=C2\C=Nc3ccccc32)sc1=O)N1CCOCC1	none
COc1ccccc1OCC(=O)N(Cc1nc(-c2ccc(Cl)cc2)no1)C(C)C	none
CN(C)C(=O)COC(=O)c1cccc(CN2C(=O)c3ccccc3C2=O)c1	MEKK3 PB1 HTS 71[inhibitor] | MEKK2wt confirm inactive | MEKK2mut-MEK5 inactive | MEKK3 confirm inactive
CC1(C)CC(N=Cc2c(O)n(Cc3ccc4c(c3)OCO4)c(=O)c3ccccc23)CC(C)(C)N1	MEKK2 WT-MEK5 149 | MEKK2wt confirm inactive | MEKK2mut-MEK5 inactive | MEKK3 confirm inactive
CCN(CC)c1ccc2cc(C(C)=O)c(=O)oc2c1	none
O=C(Nc1nnc(-c2ccc3c(c2)CCCC3)o1)c1ccc(Cl)cc1Cl	none
COc1ccc(-c2nnc(NC(=O)c3ccc(S(=O)(=O)N4CCc5ccccc5C4)cc3)o2)cc1	none (no result: MEKK2 WT-MEK5, MEKK3 PB1 HTS, MEKK2mut PB1 HTS)
CC1=CC2=NC(=O)/C(=C\c3cccn3CCOc3ccccc3)C(=N)N2O1	MEKK3 PB1 HTS 132 | MEKK2wt confirm inactive | MEKK2mut-MEK5 inactive | MEKK3 confirm inactive
CCN(CC)c1ccc(/C=N/Nc2nn[nH]n2)cc1	none (no result: WT yeast gro inh, ABCG2 inh, ABCB1 inh)
Cc1cc(NS(=O)(=O)c2cccs2)no1	MEKK2 WT-MEK5 2.0[inhibitor], MEKK3 PB1 HTS 2.0[inhibitor] | MEKK2wt confirm inactive | MEKK2mut-MEK5 inactive | MEKK3 confirm inactive
Cn1nc(C(F)(F)F)c(-c2ccc(F)cc2)c1NC(=O)c1cccnc1	MEKK3 PB1 HTS 128 (no result: WT yeast gro inh, ABCG2 inh, ABCB1 inh) | MEKK2wt confirm inactive | MEKK2mut-MEK5 inactive | MEKK3 confirm inactive
COC(=O)Nc1ccc(S(=O)(=O)NC2CCCCC2)cc1	none (no result: WT yeast gro inh, ABCG2 inh, ABCB1 inh)
COc1ccccc1CNC(=O)CSc1ccc(-c2cccc([N+](=O)[O-])c2)nn1	none
O=C(Nc1ccc(-c2nc3ccccc3[nH]2)cc1)c1ccc2c(c1)OCO2	MEKK3 PB1 HTS 81[inhibitor] | MEKK2wt confirm inactive | MEKK2mut-MEK5 inactive | MEKK3 confirm inactive
O=C(Nc1nnc(-c2ccc3c(c2)CCCC3)o1)c1c(F)cccc1F	MEKK3 PB1 HTS 68.0[inhibitor] | MEKK2wt confirm inactive | MEKK2mut-MEK5 inactive | MEKK3 confirm inactive
COc1ccc(C2CC(=O)OC3=C2C(=O)CC(C)(C)C3)c(OC)c1 (configuration not stated)	MEKK3 PB1 HTS 69[inhibitor] | MEKK2wt confirm inactive | MEKK2mut-MEK5 inactive | MEKK3 confirm inactive
O=C(NCC1OCCc2ccccc21)c1cc(COc2c(F)cccc2F)on1 (configuration not stated)	none
C#CCNC(=O)C1=C[C@H](c2ccc(Br)cc2)[C@@H](CCCO)[C@H](OCC)O1	none
CC1CCC(C(C)C)C(OCC[N+](C)(C)C)C1 (configuration not stated)	MEKK3 PB1 HTS 143 | MEKK2wt confirm inactive | MEKK2mut-MEK5 inactive | MEKK3 confirm inactive
COc1ccc(CCNC(=O)c2cc3c(=O)n(C)c4ccccc4c3n2C)cc1OC	MEKK3 PB1 HTS 132 (no result: WT yeast gro inh, ABCG2 inh, ABCB1 inh) | MEKK2wt confirm inactive | MEKK2mut-MEK5 inactive | MEKK3 confirm inactive
Cn1c(NC(=O)c2ccc(Cl)cc2)cc(=O)n(C)c1=O	MEKK3 PB1 HTS 136.0 | MEKK2wt confirm inactive | MEKK2mut-MEK5 inactive | MEKK3 confirm inactive
CN1CCC(N(C)C(=O)CCc2nc3ccccc3c(=O)[nH]2)CC1	none
CN1CC(=O)N(CC(=O)Nc2ccc3c(c2)CCC3)C1=O	none
Cc1cc(/C=C2\C(=O)NN(c3ccccc3)C2=O)c(C)n1-c1ccccc1O	MEKK2 WT-MEK5 32.0[inhibitor], MEKK3 PB1 HTS 36.0[inhibitor] (no result: WT yeast gro inh, ABCG2 inh, ABCB1 inh) | MEKK2wt confirm inactive | MEKK2mut-MEK5 inactive | MEKK3 confirm inactive
Oc1ccccc1C(Nc1nccs1)c1ccc2cccnc2c1O (configuration not stated)	none (no result: WT yeast gro inh, ABCG2 inh, ABCB1 inh)
